Data reported in ChEMBL document CHEMBL2169854, “New insight into the central benzodiazepine receptor-ligand interactions: design, synthesis, biological evaluation, and molecular modeling of 3-substituted 6-phenyl-4H-imidazo[1,5-a][1,4]benzodiazepines and related compounds” (J Med Chem, 2011).
Activity calls are given as the source filed them. No cut-off for these calls is given here.

Assays:
Rattus norvegicus = species on record: Rattus norvegicus; experiment: Partial agonist activity at central benzodiazepine receptor in Sprague-Dawley rat cerebrocortical synaptoneurosomes assessed as increase in GABA-induced [36]chloride ion flow after 10 seconds by beta liquid scintillation counting; type: functional
Summary of the method: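 Cerebral cortex from male Sprague-Dawley rats was homogenised and filtered, and synaptoneurosomes were washed in HEPES pH 7 buffer (145 mM NaCl, 5 mM KCl, 5 mM MgCl2, 1 mM CaCl2, 10 mM glucose). Aliquots of 1.5–2 mg protein were preincubated 10 min at 30 C. Drug was added with 0.2 μCi 36Cl−, uptake was stopped at 10 s, and filter-bound radioactivity was counted by scintillation.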

Bos taurus = species on record: Bos taurus; experiment: Ratio of Ki for central benzodiazepine receptor in bovine cortical membrane to Ki for central benzodiazepine receptor in bovine cortical membrane in presence of 50 uM GABA; type: cell membranes
[1] = Displacement of [3H]flumazenil from central benzodiazepine receptor in bovine cortical membrane after 90 mins by beta liquid scintillation counting; type: cell membranes, Bos taurus
Summary of the method: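 At least six concentrations spanning 3 log units were tested in 2% DMSO. Ki was obtained by Cheng–Prusoff (Kd 0.85 nM bovine, 0.91 nM human), mean of three determinations.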

[2] = molecular target: T1, GABA A receptor alpha-2/beta-2/gamma-2 (Homo sapiens, UniProt P18507+P47869+P47870); experiment: Displacement of [3H]flumazenil from human recombinant GABA-A alpha2beta2gamma2L receptor expressed in HEK293 cells; type: cell-based
T1 sequence (P47870 whole entry): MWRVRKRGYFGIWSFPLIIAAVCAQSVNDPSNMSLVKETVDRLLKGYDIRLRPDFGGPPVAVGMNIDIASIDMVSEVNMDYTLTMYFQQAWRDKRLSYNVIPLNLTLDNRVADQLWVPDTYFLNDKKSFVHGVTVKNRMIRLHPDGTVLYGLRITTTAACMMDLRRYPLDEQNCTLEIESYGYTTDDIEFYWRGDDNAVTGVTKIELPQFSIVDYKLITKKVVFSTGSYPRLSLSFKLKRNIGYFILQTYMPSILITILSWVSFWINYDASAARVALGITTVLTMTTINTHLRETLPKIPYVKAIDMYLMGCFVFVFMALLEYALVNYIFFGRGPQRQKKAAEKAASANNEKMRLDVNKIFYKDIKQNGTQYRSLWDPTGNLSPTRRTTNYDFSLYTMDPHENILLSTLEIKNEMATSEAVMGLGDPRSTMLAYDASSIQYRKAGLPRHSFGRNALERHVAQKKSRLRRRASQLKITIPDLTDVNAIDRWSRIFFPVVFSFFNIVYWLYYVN
T1 sequence (P18507 whole entry): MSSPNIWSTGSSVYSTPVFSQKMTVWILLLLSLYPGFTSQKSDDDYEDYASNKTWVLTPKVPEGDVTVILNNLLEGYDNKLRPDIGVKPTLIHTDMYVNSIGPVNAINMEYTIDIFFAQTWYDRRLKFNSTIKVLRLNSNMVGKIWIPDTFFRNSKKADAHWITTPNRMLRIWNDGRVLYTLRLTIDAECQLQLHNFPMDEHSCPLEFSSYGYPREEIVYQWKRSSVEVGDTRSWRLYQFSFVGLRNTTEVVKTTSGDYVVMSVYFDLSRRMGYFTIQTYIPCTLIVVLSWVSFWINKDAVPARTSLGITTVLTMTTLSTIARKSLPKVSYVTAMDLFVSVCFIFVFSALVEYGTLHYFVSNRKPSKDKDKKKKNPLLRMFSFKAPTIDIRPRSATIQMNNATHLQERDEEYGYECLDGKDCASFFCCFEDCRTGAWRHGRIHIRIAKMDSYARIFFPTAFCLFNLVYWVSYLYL
T1 sequence (P47869 whole entry): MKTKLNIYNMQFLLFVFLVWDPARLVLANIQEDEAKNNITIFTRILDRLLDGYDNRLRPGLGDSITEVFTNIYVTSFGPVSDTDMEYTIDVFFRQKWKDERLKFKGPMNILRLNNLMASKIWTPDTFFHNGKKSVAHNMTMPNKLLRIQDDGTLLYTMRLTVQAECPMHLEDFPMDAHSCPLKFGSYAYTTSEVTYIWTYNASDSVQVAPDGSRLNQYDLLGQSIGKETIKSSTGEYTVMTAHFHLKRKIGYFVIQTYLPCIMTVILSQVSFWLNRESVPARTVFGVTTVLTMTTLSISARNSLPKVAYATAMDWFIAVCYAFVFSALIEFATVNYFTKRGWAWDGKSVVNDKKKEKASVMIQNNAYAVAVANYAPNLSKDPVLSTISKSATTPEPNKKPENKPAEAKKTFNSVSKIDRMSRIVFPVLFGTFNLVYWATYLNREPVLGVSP
Summary of the method: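 Membranes came from stably transfected HEK293 lines expressing α2β2γ2 or α5β3γ2, grown in MEM/EBSS with 10% FCS at 37 C, and were resuspended in 10 mM potassium phosphate pH 7.4 with 100 mM KCl. […] At least six concentrations were tested, DMSO ≤1%. Ki was obtained by Cheng–Prusoff from n = 3 experiments run in triplicate.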

[3] = molecular target: GABA A receptor alpha-1/beta-1/gamma-2 (Homo sapiens) (UniProt P14867+P18507+P18505); experiment: Modulation of human recombinant GABA-A alpha1beta1gamma2L receptor expressed in Xenopus laevis oocytes assessed as effect on GABA-induced chloride current at 1 uM incubated 60 seconds before addition of GABA measured after 30 seconds at holding potential -70 mV by two-microelectrode voltage clamp technique relative to control; type: cell-based; details: Oocyte
Mus musculus [4] = experiment: Myorelaxant activity in mouse assessed as motor coordination measuring number of falls at 10 mg/kg, po measured for 30 seconds after 45 mins of compound administration by rotarod test; type: functional, organism-based; design: dose 10 mg/kg
Summary of the method: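 In mice, falls from the rotating rod were counted for 30 s after dosing. Compound was given orally in 1% CMC and diazepam ip in saline. Results were compared against saline/CMC controls by ANOVA.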

Mus musculus [5] = experiment: Antiamnesic activity against scopolamine-induced amnesic effect in mouse at 10 mg/kg, po by passive avoidance test; type: functional, organism-based; design: dose 10 mg/kg
Summary of the method: (§1)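 In a mouse passive-avoidance test, oral doses in 1% CMC were tested against amnesia induced by 1.5 mg/kg scopolamine ip. Retention latency was scored and compared with controls by ANOVA.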

Mus musculus [6] = experiment: […] activity in mouse assessed as effect on spontaneous motility measuring number of movements on plane board at 10 mg/kg, po after 5 mins by hole-board test relative to CMC-treated control; type: functional, organism-based; design: dose 10 mg/kg
Summary of the method: (§2)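 Mice dosed orally in 1% CMC were placed singly on a 16-hole board for 5 min. Photocells counted plane movements (spontaneous motility) and hole explorations. Groups of 12–15 mice were compared with CMC controls.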

Mus musculus [7] = experiment: Anxiolytic effect in mouse assessed as increase in time spent in light compartment at 10 mg/kg, po by light/dark box test; type: functional, organism-based; design: dose 10 mg/kg
Summary of the method: (§3)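 Male mice were used. Compound was given orally as a suspension in 1% CMC; diazepam was given ip in saline; volume 10 mL/kg. Each mouse was placed in the lit side of a two-compartment light/dark box and observed for 5 min, scoring time in the light and transfers. Groups were compared by ANOVA with Fisher PLSD.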

Mus musculus [8] = experiment: Anxiolytic effect in mouse assessed as increase in time spent in light compartment at 1 mg/kg, po by light/dark box test; type: functional, organism-based; design: dose 1 mg/kg; summary of the method: as §3
Mus musculus [9] = experiment: […] activity in mouse assessed as effect on explorative activity measuring number of inspections at 10 mg/kg, po after 5 mins by hole-board test relative to CMC-treated control; type: functional, organism-based; design: dose 10 mg/kg; summary of the method: as §2
Mus musculus [10] = experiment: Antiamnesic activity against scopolamine-induced amnesic effect in mouse assessed as increase in retention latency period at 3 mg/kg, po by passive avoidance test; type: functional, organism-based; design: dose 3 mg/kg; summary of the method: as §1

CCOC(=O)c1ncn2c1CN=C(c1ccc(C)cc1)c1ccccc1-2
Activity (Rattus norvegicus): Active | Ratio Ki (Bos taurus): 0.97 | Ki [1]: 11.4 nM | Ki [2]: 105 nM | Activity [3]: 0%

CCOC(=O)c1ncn2c1CN=C(c1ccc(F)cc1)c1cc(F)ccc1-2
Activity (Mus musculus [4]): inactive | Activity (Mus musculus [5]): Active | Ratio Ki (Bos taurus): 1 | Activity (Mus musculus [6]): inactive | Activity (Mus musculus [7]): Active | Activity (Mus musculus [8]): Active | Ki [1]: 10.9 nM | Ki [2]: 60 nM | Activity [3]: -7.5% | Activity (Mus musculus [9]): inactive | Activity (Mus musculus [10]): Active
